Assay outcomes from PubChem.
HCV NS3 hel inh: inhibitors of Hepatitis C virus NS3 helicase; NS3 helicase DNA unwinding, Cy5 molecular beacon fluorescence; 290,000 tested, 0.56% active; inhibition, % at 10.9 µM;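 active means inhibition above the mean of all tested compounds plus 3 SD, set per campaign, cut at about 35% in these data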;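 further: 0% = DMSO wells and 100% = thioflavine S control wells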
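System: HCV NS3 helicase fragment; control set: DMSO and thioflavine S; technique: Cy5 fluorescence at 0 and 60 min, beacon hairpin quenching; reagent: beacon DNA duplex substrate plus ATP; replicates: singlicate; schedule: 1 h reaction at 25 °C, ATP-initiated; medium: MOPS buffer pH 6.5 with MgCl2, DTT, Tween20, BSA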
DNA FID counter-1: fluorescent intercalator displacement, NS3 helicase counter-screen. 290,000 tested, 0.17% active. DNA fluorescent intercalator displacement, fluorescence. inhibition, % at 7.9 µM;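 further: 0% = vehicle and 100% = reference compound; higher means more ethidium bromide displaced from hairpin DNA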
IMP-1 inh: inhibitors of Pseudomonas aeruginosa IMP-1 metallo-beta-lactamase. purified IMP-1, nitrocefin hydrolysis, epi-absorbance fluorescence. inhibition, % at 5.6 µM. 290,000 tested, 0.45% active. AID 1556;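 active means inhibition above the mean plus 3 SD of all compounds in the same screening run, cut at about 4.5% in these data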;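 further: 0% = IMP-1 with DMSO and 100% = DMSO wells lacking enzyme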
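Test system: recombinant IMP-1 enzyme, purified / Medium: HEPES buffer pH 7.1 with ZnSO4 and Brij 35 / Doses: single dose, 5.6 µM / Times: 25 °C, 15 min preincubation, 25 min reaction / Detection: Epi-absorbance via hydrolysed-nitrocefin quenching of white-plate fluorescence, 480/530 nm, EDTA stop / Evaluation: percent inhibition from optical density relative to buffer-blank wells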
VIM-2 inh: inhibitors of Pseudomonas aeruginosa VIM-2 metallo-beta-lactamase. inhibition, % at 5.6 µM. 290,000 tested, 0.89% active. AID 1527. purified VIM-2, nitrocefin hydrolysis, epi-absorbance fluorescence;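 active means inhibition above the mean of all tested compounds plus 3 SD, cutoff set per screening run, cut at about 7.5% in these data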;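 further: red hydrolysis product quenches plate fluorescence so inhibitors raise well fluorescence; 0% = enzyme with DMSO and 100% = DMSO without enzyme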
NS3 hel confirm: HCV NS3 helicase inhibition, confirmation assay | shares compounds with HCV NS3 hel inh | NS3 helicase DNA unwinding, Cy5 molecular beacon fluorescence | inhibition, % at 10.9 µM | 1,600 tested, 31% active | AID 1943;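 active means inhibition above the mean of all tested compounds plus 3 SD, cutoff set per campaign, cut at about 36% in these data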
DNA FID counter-2: counter-screen for HCV NS3 helicase inhibitors: DNA intercalator displacement | shares compounds with HCV NS3 hel inh | DNA fluorescent intercalator displacement, fluorescence | inhibition, % at 7.9 µM | 1,600 tested, 4% active;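 further: 0% = vehicle and 100% = reference compound; higher means more displacement of ethidium bromide from the DNA hairpin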
DNA FID DR: displaces fluorescent intercalator from DNA, HCV helicase counter-screen; shares compounds with HCV NS3 hel inh; fluorescent intercalator displacement from DNA, fluorescence; IC50, µM; 120 tested, under 10 active; AID 2172; call rule not given here
* marks the source's active call; other numbers are inactive results; i = inactive; . = not tested or not shown. Sampled rows, rich in hits. Any-hit rate of the full collection: about 1.9%. Unless noted, no stated cut-off is given here; in the data, active means inhibition above about 37%; inactive means the rest.

SMILES	HCV NS3 hel inh	DNA FID counter-1	IMP-1 inh	VIM-2 inh	NS3 hel confirm	DNA FID counter-2	others
Cc1cccc(OCC(=O)Nc2cc(NC(=O)COc3cccc(C)c3)cc(C(=O)O)c2)c1	41*	-21	-1	1	63*	-23
Cc1nn(Cc2ccccc2)c(Cl)c1C(=O)NCc1ccco1	9	-8	-3	-4	.	.
Cc1cc(NC(=O)Cc2ccccc2)nc2c1c(=O)oc1ccccc12	-3	0	-4	-1	.	.
COc1ccc(S(=O)(=O)N2CCC(C(=O)Nc3ccccc3N3CCCCC3)CC2)cc1OC	-25	-60	-1	-2	.	.
CC(C)Cn1c(=O)c2ccccc2n2c(CCC(=O)O)nnc12	8	-2	-2	-2	.	.
COC(=O)CSc1nc(N)c(C#N)c(-c2ccco2)c1C#N	4	2	-4	1	.	.
CCn1c(=O)c(CCC(=O)NCC2CCCO2)c(C)c2c(C)nn(-c3ccc(C)cc3)c21 (configuration not stated)	37*	-16	-2	-2	-16	-44
COc1ccc2[nH]c3c(=O)n(CCCC(=O)NC4CCCCC4C)c(=S)[nH]c3c2c1 (configuration not stated)	42*	-26	0	-2	40*	-11	DNA FID DR=>79
Cc1cc(C)cc(NC(=O)c2ccc(NC(=O)c3ccco3)cc2)c1	-1	-21	-2	-2	.	.
COc1cccc(C(=O)CC(=O)C(=O)Nc2ccc(C)cc2Cl)c1	63*	-17	-4	-6	21	1
Cc1c2ccccc2nc2c(F)c(NC(C)C)c(F)c(F)c12	44*	-15	1	2	-3	4
Cc1ccccc1NC(=O)CSc1nnc(-c2ccco2)c(-c2ccco2)n1	41*	-24	-1	-1	51*	-8	DNA FID DR=>79
CC(C)NC(=O)CSc1ncccc1-c1nc2ccccc2[nH]1	7	-6	-4	-3	.	.
Clc1cccc(Cl)c1C1Nc2cccc3cccc(c23)N1	75*	-13	0	-2	-33	20
CC(=O)Nc1ccc(NC(=O)C(C)c2cccc(C(=O)c3ccccc3)c2)cc1 (configuration not stated)	-2	-18	-1	-4	.	.
COCCCNC(=O)c1cc(C)nn1-c1ccccc1	-4	1	-2	-3	.	.
Cc1ccc(NC(=O)/C=C\C(=O)NCC(=O)O)cc1C	-5	2	-1	-4	.	.
COc1ccc(C(=O)O)cc1NC(=S)NC(=O)/C=C/c1ccc(C(C)C)cc1	43*	-11	-2	-2	58*	16
O=C1/C(=C/C=C/c2ccco2)SC(=S)N1c1ccc(O)cc1	51*	-8	1	0	91*	21	DNA FID DR=i
CCOC(=O)c1c(CC(C)C)csc1NC(=O)c1ccccc1C(=O)O	50*	-22	1	1	71*	-16
CCOc1ccc(C(=O)Nc2nnc(S(=O)(=O)N(C)Cc3ccco3)s2)cc1	57*	-13	2	-1	2	-5
O=[N+]([O-])c1ccc(S(=O)(=O)N/N=C/c2ccsc2)cc1	4	3	-3	-2	.	.
O=[N+]([O-])c1ccc(/C=C/c2ccc3cccc(O)c3n2)cc1	50*	-7	0	0	4	7
Cc1cc(N2C(=O)C(O)=C(C(=O)c3ccco3)C2c2cccc(Oc3ccccc3)c2)no1 (configuration not stated)	66*	-37	0	-2	116*	2	DNA FID DR=>79
CC(=O)c1sc2nc(CSc3nnnn3-c3ccccc3)[nH]c(=O)c2c1C	36*	13	-3	-4	5	13
SMILES	HCV NS3 hel inh	DNA FID counter-1	IMP-1 inh	VIM-2 inh	NS3 hel confirm	DNA FID counter-2	others
O=C(c1ccco1)c1cn(CC(=O)N2CCCCCC2)c2ccccc12	-7	-16	-1	-1	.	.
O=C(Cc1ccccc1Cl)Nc1nc2ccccc2[nH]1	-6	-7	-2	-5	.	.
CCOC(=O)c1sc(N2C(=O)C(O)=C(C(=O)c3ccco3)C2c2cccc([N+](=O)[O-])c2)nc1C (configuration not stated)	105*	4	1	-3	115*	24
O=c1[nH]c(/C=C/c2ccc([N+](=O)[O-])cc2)c([N+](=O)[O-])c(=O)[nH]1	60*	-2	-4	-1	-15	8
Cc1cc(C2=NNC(=NCc3ccccc3)SC2)c(C)n1-c1c(C)n(C)n(-c2ccccc2)c1=O	36*	-35	-3	-3	7	-17
CN(C)C(CNc1ncnc2sccc12)c1cccs1 (configuration not stated)	74*	8	-1	-3	-13	4
CCc1ccc(/C=C2\Oc3cc(OC(=O)N4CCOCC4)ccc3C2=O)cc1	47*	-1	-3	0	-6	-17
CN(Cc1ccco1)S(=O)(=O)c1nnc(NC(=O)c2ccc(F)cc2)s1	15	-9	1	0	.	.
O=C(O)CN1C(=O)/C(=C/c2ccc(N3CCCCC3)o2)SC1=S	61*	-29	-1	-1	27	0
O=C(O)c1cc(N/N=C/c2ccc(N3CCOCC3)s2)ccc1Cl	47*	-17	-2	-1	80*	27
COc1ccc(/C=C2\SC(=S)N(CCC(=O)N3CCOCC3)C2=O)cc1	-1	-29	0	-3	.	.
CCN1CCc2c(sc(NC(=O)c3ccc(S(=O)(=O)N4CCCCCC4)cc3)c2C(=O)NC)C1	-49	26	1	5	.	.
Cc1cc(C)cc(N=Cc2c(O)c3ccccc3oc2=O)c1	12	2	-4	-4	.	.
O=S(=O)(O)c1cccc2c(N=Nc3ccc(O)c4ncccc34)cccc12	84*	15	-7	1	77*	9
CC(C)CNc1nnnc2c1sc1nc(N3CCOCC3)c3c(c12)CC(C)(C)SC3	0	-13	0	1	.	.
O=C1/C(=C\c2ccco2)SC(=S)N1c1ccc(O)cc1	25	3	4	4	.	.
CC(C)c1ccc(C(CC(=O)c2ccc(Cl)cc2)C(=O)O)cc1 (configuration not stated)	37*	-42	-1	-1	68*	-19
CCOc1ccc2[nH]c(C)c(CN3CCN(C)CC3)c(=O)c2c1	-2	9	-1	-3	.	.
O=C(Cn1c(=O)n(Cc2ccco2)c(=O)c2c3c(sc21)CCCC3)Nc1ccccc1	47*	-28	-1	-2	5	7
CC(/C=C1\SC(=S)N(CC(=O)O)C1=O)=C\c1ccccc1	18	-8	0	1	.	.
CC(=O)Oc1ccc(-c2ccc(C(=O)Nc3cccc(S(=O)(=O)N4CCOCC4)c3)cc2)cc1	-4	-15	0	-1	.	.
